This is an account of results in PMC11041979 (International Journal of Nanomedicine, 2024).

Converted amounts (≈) assume the structure as drawn.

For data set [1] the following is noted: literature value; cited from earlier work.
Data set [2] can be described thus: Pharmacokinetics of MA in rats after oral gavage. It is filed as in vivo, Sprague-Dawley rats. An outline of the steps: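 Male Sprague-Dawley rats (200 ± 20 g), acclimatised 1 week, fasted 12 h with free water. Test compound given by gavage at 20 mg/kg (2 mg/mL) as an aqueous suspension or as a saturated suspension in carbon-dot solution (stirred 20 min). Orbital blood drawn 5–1440 min into heparin. Plasma protein-precipitated with acetonitrile:acetic acid 9:1, isomangiferin internal standard, UHPLC-MS/MS. Mean ± SD.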

The nature of another data set: Water solubility assay. It is filed as physicochemical. An outline of the steps:
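Saturated aqueous test-compound solutions were sonicated, centrifuged and diluted 10–500-fold. Carbon dots (3 mg/mL stock) were diluted to 10 levels, 1500–3.12 μg/mL. Samples were centrifuged at 10000 rpm for 10 min and filtered through 0.22 µm. HPLC used a C18 column at 30°C with 0.4% acetic acid water–acetonitrile 85:15 at 1.0 mL/min and detection at 318 nm. Calibration followed Chinese Pharmacopoeia methods.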

Where [3] appears, read: Sprague-Dawley, rat, plasma, po, 20 mg/kg.

Consider `O=c1c2cc(O)c(O)cc2oc2cc(O)c([C@@H]3O[C@H](CO)[C@@H](O)[C@H](O)[C@H]3O)c(O)c12` [MA, Mangiferin], for which the “Tmax after oral administration” value in data set [1] was “about 267.49 ± 108.29 min”. For the same compound, in data set [2] (MA, oral, preliminary rat pharmacokinetics), the maximum concentration was determined as 200 ng. Besides, in data set [2] (setting [3]), the AUC(0-t) is 1.52 ± 2.64 ng·h/mL, the maximum concentration (Cmax) turned out to be 0.201 ± 0.0314 ng/mL, the time to peak (Tmax) came to 4 ± 1.42 h and the half-life is 3.27 ± 2.18 h. The “solubility of MA in water with MC-CDs” value in “Water solubility assay” (aqueous MC-CDs solution, MC-CDs concentration exceeding 100 μg/mL) was “increases significantly”. The same compound yielded a solubility in the data set “Water solubility assay” (water, thermodynamic from solid) of 115 µg/mL (≈ 273 µM).

Broadly, the AUC(0-t) is the area under the concentration-time curve up to a stated or last time point. Low values mean low exposure, high ones high exposure. In general, Cmax refers to the peak of the concentration-time curve. As a reminder, the Tmax is the time at which the peak concentration occurs. The half-life is the time in which the quantity being followed falls by half. Read a low half-life as rapid decline. In general, solubility refers to the dissolved amount per volume that the medium holds.
